According to ChEMBL document CHEMBL4334446, “Evaluating the effects of fluorine on biological properties and metabolic stability of some antitubulin 3-substituted 7-phenyl-pyrroloquinolinones” (Eur J Med Chem, 2019):
Active and inactive are the calls of the source. The calls are words filed in the database; no cut-off is given here.

How the values were obtained:
[1] = Metabolic stability in NADPH-supplemented human liver microsomes assessed as parent compound remaining at 37 degC incubated for 30 mins; assay type: ADME, Microsome; conditions: read-out: Stability
How it was run: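 Compound (10 µM) was incubated at 37 °C with 0.5 mg/mL pooled HLMs and 1 mM NADPH in 0.1 M KH2PO4 pH 7.4, sampled at 0, 2, 5, 15 and 30 min. Controls without NADPH, or buffer only, ran 0 and 30 min. Parent was quantified by HPLC-fluorescence as % of the 0 min level, n = 3. t1/2 = 0.693/k, with k from regression of ln % remaining versus time.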

[2] = Metabolic stability in human liver microsomes assessed as 7-phenyl-3H-pyrrolo[3,2-f]quinolin-9(6H)-one metabolite formation at 10 uM incubated for 60 mins in presence of NADPH by ESI-MS analysis; assay type: ADME, Microsome; conditions: 1 h
How it was run: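 Compound (10 µM) was incubated with pooled mixed-gender HLMs (0.5 mg protein/mL), 1 mM NADPH and 0.1 M KH2PO4 pH 7.4 for 60 min at 37 °C, aerobic. The reaction was started with microsomes and stopped with ice-cold acetonitrile; controls lacked NADPH. The supernatant went to C8 HPLC with fluorescence detection (ex 344, em 493 nm). Collected peaks were analyzed by ESI+ mass spectrometry.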

[3] = tested on: MDA-MB-231; test: Growth inhibition of human MDA-MB-231 cells incubated for 72 hrs by MTT assay; assay type: functional; conditions: MDA-MB-231, 72 h
[4] = tested on: A-375; test: Growth inhibition of human A375 cells incubated for 72 hrs by MTT assay; assay type: functional; conditions: A-375, 72 h
[5] = tested on: A2058; test: Induction of cell cycle arrest in human A2058 cells assessed as accumulation of cells at G2/M phase at 50 to 100 nM incubated for 24 hrs by PI staining based flow cytometric analysis; assay type: functional
How it was run: (§1)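 A375 and A2058 melanoma cells were treated 24 h. Cells were fixed in ice-cold 70% ethanol, then given lysis buffer with RNase A and 0.1% Triton X-100 and stained with PI. Phase distribution came from flow cytometric DNA histograms. Mean ± SEM of two independent experiments.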

[6] = tested on: A-375; test: Induction of cell cycle arrest in human A375 cells assessed as reduction in cell population at G1 phase at 50 to 100 nM incubated for 24 hrs by PI staining based flow cytometric analysis; assay type: functional; how it was run: as §1
[7] = tested on: A2058; test: Induction of cell cycle arrest in human A2058 cells assessed as reduction in cell population at S phase at 50 to 100 nM incubated for 24 hrs by PI staining based flow cytometric analysis; assay type: functional; how it was run: as §1
[8] = tested on: A2058; test: Induction of cell cycle arrest in human A2058 cells assessed as reduction in cell population at G1 phase at 50 to 100 nM incubated for 24 hrs by PI staining based flow cytometric analysis; assay type: functional; how it was run: as §1
[9] = tested on: HeLa; test: Cell cycle arrest in human HeLa cells assessed as proportion of mitotic cells at 50 nM incubated for 24 hrs by PI staining based flow cytometric assay (reference value: 1.5%); assay type: functional
[10] = tested on: HeLa; test: Cell cycle arrest in human HeLa cells assessed as proportion of mitotic cells at 100 nM incubated for 24 hrs by PI staining based flow cytometry (reference value: 1.5%); assay type: functional
[11] = tested on: HeLa; test: Induction of apoptosis in human HeLa cells at 50 nM incubated for 24 to 48 hrs by annexin-V FITC and PI staining based flow cytometric analysis; assay type: functional, cell-based
How it was run: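 HeLa cells were treated 24 or 48 h, then harvested and double-stained with annexin-V-FITC and PI for flow cytometry. Populations were separated as live, early apoptotic, late apoptotic and necrotic. Mean ± SEM of three independent experiments.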

[12] = tested on: HeLa; test: Induction of ROS generation in human HeLa cells at 100 nM incubated for 12 to 24 hrs by H2DCFDA staining based flow cytometric analysis; assay type: functional, cell-based
How it was run: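 HeLa cells were treated 6, 12, 24 and 48 h, then stained with H2-DCFDA. ROS fluorescence was read by flow cytometry. Mean ± SEM of three independent experiments.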

[13] = tested on: HeLa; test: Induction of apoptosis in human HeLa cells assessed as decrease in Bcl2 protein expression at 10 to 100 nM incubated for 24 hrs by western blot analysis; assay type: functional, cell-based
How it was run: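 HeLa cells were exposed for set times, including 24 and 48 h, then washed in cold PBS and lysed on ice for 30 min. Lysates were cleared at 15000 × g at 4 °C. 10 µg protein was run by SDS-PAGE and transferred to PVDF. Blots were probed 2 h at room temperature with primary antibodies, then peroxidase secondary antibodies, and detected by ECL. Membranes were reprobed for actin as loading control.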

[14] = tested on: B16-BL6; test: Growth inhibition of mouse B16-BL6 cells incubated for 72 hrs by MTT assay; assay type: functional; conditions: B16-BL6, 72 h
[15] = tested on: B16-BL6; test: Antitumour activity against mouse B16-BL6 cells allografted in C57BL/6 mouse assessed as reduction in tumor mass at 7.5 mg/kg, ip administrated every other day relative to control; assay type: functional
How it was run: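 Male C57BL/6 mice (six weeks old) got 2.5×10^5 BL6-B16 murine melanoma cells s.c. in the dorsolateral flank, in PBS. Once tumors were measurable (about 100 mm³), mice were randomized and given drug i.p. every other day in 50 µL DMSO. Vehicle (DMSO) group served as control. Tumor volume = (D × d²)/2; tumor weight taken at end. 5 animals per group, mean ± SEM.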

[16] = Toxicity in C57BL/6 mouse allografted with mouse B16-BL6 cells assessed as change in body weight at 3 to 7.5 mg/kg, ip administrated every other day; assay type: organism-based; conditions: in vivo
How it was run: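 Male six-week-old C57BL/6 mice were given BL6-B16 murine melanoma cells subcutaneously in the dorsolateral flank in PBS. Once tumours reached about 100 mm³, mice were randomised and dosed intraperitoneally every other day with 3.0 or 7.5 mg/kg in DMSO, or vehicle alone. Body weight change was followed; 5 animals per group, mean ± SEM.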

Row | remaining at 0.5 h [1] | Drug metabolism [2] | GI50 [3] | GI50 [4] | GI50 [14] | Compound | Activity [5] | Activity [6] | Activity [7] | Activity [8] | Activity [9] | Activity [10] | Activity [11] | Activity [12] | Activity [13] | inhibition in vivo at 7.5 mg/kg [15] | Activity [16]
1 | < 70% | Metabolite_Detected | – | – | – | CCn1ccc2c3c(=O)cc(-c4ccccc4)[nH]c3ccc21 | – | – | – | – | – | – | – | – | – | – | –
2 | – | – | 164 nM | 15.5 nM | 10 nM | CCn1ccc2c3c(=O)cc(-c4ccccc4F)[nH]c3ccc21 | Active | Active | Active | Active | 10% | 44% | Active | Active | Active | 60% | Non-Toxic
